Assay results reported in ChEMBL document CHEMBL1122847, “Antitrichomonal activity of mesoionic thiazolo[3,2-a]pyridines” (1985).
≈ marks a conversion by molar mass, not a printed value.

What was measured:
Tritrichomonas suis [1] = test: The minimum lethal concentration (MLC) against Trichomonas foetus; type: functional
Procedure, shortened: (§1)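 Broth microdilution in Kupferberg's medium (pH 7.2); compounds serially diluted 200–0.2 µg/mL in duplicate; each well inoculated with T. foetus at 15 parasites/mm3 in broth, overlaid with sterile mineral oil; 30 °C for 48 h; wells examined microscopically for viable parasites; MLC = lowest concentration without viable parasites; single values reflect consistent duplicate end points.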

Cricetinae gen. sp. [2] = test: Value is expressed as the ratio of (Tritrichomonas foetus) animals cured / total number(5) infected at day 1 post treatment after 4 days of treatment; type: functional, Cricetulus griseus
Procedure, shortened: (§2)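 From day 3 postinfection, animals got one daily intravaginal 2% (w/w) propylene glycol cream dose plus two daily sc suspension doses (100 mg/kg) for 4 days. Vaginal washings (Kupferberg's medium) were taken days 1 and 4 posttreatment and checked microscopically for viable parasites.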

Mesocricetus auratus [3] = species: Mesocricetus auratus; test: Value is expressed as the ratio of (Tritrichomonas foetus) animals cured / total number(5) infected at day 4 post treatment after 4 days of treatment
Cricetinae gen. sp. [4] = test: Value is expressed as the ratio of (Tritrichomonas foetus infected) animals cured / total number(5) infected at day 4 post treatment after 4 days of treatment; type: functional, Cricetulus griseus; procedure, shortened: as §2
Cricetinae gen. sp. [5] = test: Value is expressed as the ratio of (Tritrichomonas foetus infected) animals cured / total number(5) infected at day 1 post treatment after 4 days of treatment; type: functional, Cricetulus griseus; procedure, shortened: as §2
Tritrichomonas suis [6] = test: The minimum lethal concentration (MLC) is determined in Trichomonas foetus; type: functional; procedure, shortened: as §1
Mesocricetus auratus [7] = species: Mesocricetus auratus; test: Value is expressed as the ratio of (Tritrichomonas foetus infected) animals cured / total number(15) infected at day 1 post treatment after 4 days of treatment
Mesocricetus auratus [8] = species: Mesocricetus auratus; test: Value is expressed as the ratio of (Tritrichomonas foetus infected) animals cured / total number(15) infected at day 4 post treatment after 4 days of treatment

Structure (SMILES) | MLC (Tritrichomonas suis [1]) | also measured
[O-]c1c(-c2ccccc2)sc2sc3ccccc3[n+]12 | >200 µg/mL | –
O=[N+]([O-])c1ccc2sc(-c3ccccc3)c([O-])[n+]2c1 | 200 µg/mL (≈ 735 µM) | –
Cc1ccc(-c2sc3cccc[n+]3c2[O-])cc1 | 12.5 µg/mL (≈ 51.8 µM) | Activity (Cricetinae gen. sp. [2]): 0; Activity (Mesocricetus auratus [3]): 0
[O-]c1c(-c2ccccc2)sc2cncc[n+]12 | >200 µg/mL | –
CC(=O)Nc1ccc(-c2sc3cccc[n+]3c2[O-])cc1 | >200 µg/mL | –
Br.[NH-]c1c(-c2ccccc2)sc2cccc[n+]12 | >200 µg/mL | –
O=[N+]([O-])c1cccc(-c2sc3cccc[n+]3c2[O-])c1 | >200 µg/mL | –
Cc1cc[n+]2c([O-])c(-c3ccccc3)sc2c1 | 200 µg/mL (≈ 829 µM) | –
[O-]c1c(-c2ccccc2)oc2cccc[n+]12 | >200 µg/mL | Activity (Cricetinae gen. sp. [2]): 0; Activity (Mesocricetus auratus [3]): 0
O=C([N-]c1c(-c2ccccc2)sc2cccc[n+]12)c1ccccc1 | >200 µg/mL | –
Nc1ccc(-c2sc3cccc[n+]3c2[O-])cc1 | 1.6 µg/mL (≈ 6.6 µM) | Activity (Cricetinae gen. sp. [2]): 0; Activity (Mesocricetus auratus [3]): 0
[O-]c1c(-c2ccc(Cl)cc2)sc2cccc[n+]12 | 25 µg/mL (≈ 95.5 µM) | Activity (Cricetinae gen. sp. [2]): 0; Activity (Mesocricetus auratus [3]): 0
[S-]c1c(-c2ccccc2)sc2cccc[n+]12 | >200 µg/mL | –
O=[N+]([O-])c1ccc[n+]2c([O-])c(-c3ccccc3)sc12 | 0.8 µg/mL (≈ 2.94 µM) | Activity (Cricetinae gen. sp. [2]): 0; Activity (Mesocricetus auratus [3]): 0
[O-]c1c(-c2ccccn2)sc2cccc[n+]12 | 25 µg/mL (≈ 110 µM) | Activity (Cricetinae gen. sp. [2]): 1; Activity (Mesocricetus auratus [3]): 0
[O-]c1c(-c2ccccc2)sc2ccc3ccccc3[n+]12 | >200 µg/mL | –
Nc1cccc(-c2sc3cccc[n+]3c2[O-])c1 | 12.5 µg/mL (≈ 51.6 µM) | –
[O-]c1c(/C=C/c2ccccc2)sc2cccc[n+]12 | 200 µg/mL (≈ 789 µM) | –
[O-]c1c(-c2ccccc2)sc2nccc[n+]12 | >200 µg/mL | –
[O-]c1c(-c2cccnc2)sc2cccc[n+]12 | 12.5 µg/mL (≈ 54.8 µM) | Activity (Cricetinae gen. sp. [2]): 0; Activity (Mesocricetus auratus [3]): 0
COc1ccc(-c2sc3cccc[n+]3c2[S-])cc1 | >200 µg/mL | –

Structure (SMILES) | MLC (Tritrichomonas suis [1]) | also measured
CC(=O)Nc1cccc(-c2sc3cccc[n+]3c2[O-])c1 | 200 µg/mL (≈ 703 µM) | –
CC(=O)[N-]c1c(-c2ccccc2)sc2cccc[n+]12 | >200 µg/mL | –
[O-]c1c(-c2ccccc2)sc2c(O)ccc[n+]12 | >200 µg/mL | –
CC(C)(C)c1ccc(-c2sc3cccc[n+]3c2[O-])cc1 | 25 µg/mL (≈ 88.2 µM) | –
Nc1ccccc1-c1sc2cccc[n+]2c1[O-] | 3.12 µg/mL (≈ 12.9 µM) | –
O=[N+]([O-])c1ccccc1-c1sc2cccc[n+]2c1[O-] | 25 µg/mL (≈ 91.8 µM) | –
[S-]c1c(-c2ccc(Cl)cc2)sc2cccc[n+]12 | >200 µg/mL | –
CCOC(=O)C(Sc1ccccn1)c1ccccc1 (stereo unspecified) | >200 µg/mL | Activity (Cricetinae gen. sp. [4]): 0; Activity (Cricetinae gen. sp. [5]): 0
[O-]c1c(Sc2ccc(Cl)cc2)sc2cccc[n+]12 | >200 µg/mL | –
O=C([O-])C(Sc1ccccn1)c1ccccc1.[Na+] (stereo unspecified) | >200 µg/mL | Activity (Cricetinae gen. sp. [4]): 0; Activity (Cricetinae gen. sp. [5]): 0
Cc1cccc2sc(-c3ccccc3)c([O-])[n+]12 | >200 µg/mL | –
OC1=C(c2ccccc2)SC(c2ccccc2)N1c1ccccc1 (stereo unspecified) | – | MLC (Tritrichomonas suis [6]): >200 µg/mL
Nc1ccc2sc(-c3ccccc3)c([O-])[n+]2c1 | 100 µg/mL (≈ 413 µM) | –
[O-]c1c(-c2ccccc2)sc2cccc[n+]12 | 12.5 µg/mL (≈ 55 µM) | Activity (Cricetinae gen. sp. [2]): 0; Activity (Mesocricetus auratus [3]): 0
[O-]c1c(-c2ccncc2)sc2cccc[n+]12 | 50 µg/mL (≈ 219 µM) | Activity (Cricetinae gen. sp. [2]): 4; Activity (Mesocricetus auratus [3]): 0
[O-]c1c(-c2ccccc2Cl)sc2cccc[n+]12 | 100 µg/mL (≈ 382 µM) | Activity (Cricetinae gen. sp. [2]): 0; Activity (Mesocricetus auratus [3]): 0
Cc1ncc([N+](=O)[O-])n1CCO [METRONIDAZOLE] | – | Activity (Mesocricetus auratus [7]): 15; Activity (Mesocricetus auratus [8]): 15
O=[N+]([O-])c1ccc(-c2sc3cccc[n+]3c2[O-])cc1 | >200 µg/mL | –
Nc1ccc[n+]2c([O-])c(-c3ccccc3)sc12 | 200 µg/mL (≈ 825 µM) | –
CN(C)c1ccc(-c2sc3cccc[n+]3c2[O-])cc1 | 0.8 µg/mL (≈ 2.96 µM) | Activity (Cricetinae gen. sp. [2]): 0; Activity (Mesocricetus auratus [3]): 0
COc1ccc(-c2sc3cccc[n+]3c2[O-])cc1 | 6.25 µg/mL (≈ 24.3 µM) | Activity (Cricetinae gen. sp. [2]): 0; Activity (Mesocricetus auratus [3]): 0
